Measured values taken from the array DNA melting data of Ke et al. (doi:10.1101/2024.01.08.574731).

Columns and labels:
[1] = melting temperature; fluorescence melt of hairpins on a sequencing array, two-state fit, raised by 9.35 °C to match UV melts; conditions: sodium 0.088 M
Summary of the method: (§1)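 On a sequenced MiSeq flow cell, library hairpins with annealed Cy3 and quencher oligos were imaged for Cy3 fluorescence in 2.5 °C steps up to 60 °C, in 50 mM Na-HEPES pH 8.0, 25 mM NaCl. Normalisation used pre-quench Cy3 and control constructs. Bootstrapped two-state fits gave melting temperature and folding enthalpy, combined by inverse variance across four replicates and with fitted temperatures raised by 9.35 °C to match UV melts.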

[2] = folding enthalpy; higher = less favourable; fluorescence melt of hairpins on a sequencing array, two-state fit; conditions: sodium 0.088 M
Summary of the method: as §1

| Sequence | Tm [1] | folding enthalpy [2] |
| --- | --- | --- |
| GTGTAAGCGAAAGCTCAC (((..(((....)))))) | 44.9 °C | -19.3 kcal/mol |
| GGACTTGGAAACGAGTTC (.(((.(....).))).) | 32.9 °C | -21.5 kcal/mol |
| GCATAGCGAAAGCAAGGC ((.(.((....)).).)) | 37.9 °C | -14 kcal/mol |
| GCTGAGCGAAAGCTATGC ((..(((....)))..)) | 48.6 °C | -17.4 kcal/mol |
| GATGGGCCGAAAGGCATC (((..(((....)))))) | 34.8 °C | -9.87 kcal/mol |
| GTCCGGGGAAACCCAGAC (((.(((....))).))) | 42.8 °C | -29.6 kcal/mol |
| GATCCTAACAGGATC ((((((...)))))) | 55.3 °C | -40.5 kcal/mol |
| GTTCGACGAAAGTCCAAC (((.(((....))).))) | 34.5 °C | -19.8 kcal/mol |
| GTTATAGGAAACTATGAC ((.((((....)))).)) | 33 °C | -23 kcal/mol |
| GCCTTGCGAAAGCAAAGC ((.((((....)))).)) | 55.9 °C | -14.9 kcal/mol |
| GAACGGGGAAACCCGTTC (((((((....))))))) | 67.9 °C | -34.2 kcal/mol |
| GACGTTGCGAAAGCAGTC (((..(((....)))))) | 49.9 °C | -16.5 kcal/mol |
| GCGTTGATACGC ((((....)))) | 53.1 °C | -23.1 kcal/mol |
| GATCGTCCAGACGATC ((((((....)))))) | 59.8 °C | -42.3 kcal/mol |
| GGTAGTGGAAACACTGCC ((.((((....)))).)) | 53 °C | -38.9 kcal/mol |
| GCGGATTACCGC ((((....)))) | 54.9 °C | -20 kcal/mol |
| GCTGTGCGAAAGCCCCGC ((.(.((....)).).)) | 31.1 °C | -12.5 kcal/mol |
| GGTCCTGGAAACAGAACC (((.(((....))).))) | 38.9 °C | -29.7 kcal/mol |
| GTAGCTGGAAACAGTTAC (((.(((....))).))) | 42.8 °C | -32.8 kcal/mol |
| GCAGTCGAAAGACGGTGC ((((((....)))..))) | 48.5 °C | -19 kcal/mol |
| GCATTTACGAAAGTATGC (((..(((....)))))) | 38 °C | -22.2 kcal/mol |
| GTCGAGGGAAACTTCGAC (((((.(....).))))) | 49.6 °C | -42.6 kcal/mol |
| GATCTGGATGCAGATC ((((((....)))))) | 50.8 °C | -35.5 kcal/mol |

| Sequence | Tm [1] | folding enthalpy [2] |
| --- | --- | --- |
| GCTAAGCGAAAGCATAGC ((((.((....)).)))) | 54.8 °C | -27 kcal/mol |
| GAATACGAAAGTATCTTC ((((((....)))..))) | 46.2 °C | -28.1 kcal/mol |
| GTACTCGGAAACGAATAC (((.(((....))).))) | 33.5 °C | -17.8 kcal/mol |
| GATTTACGAAAGTAATC (((.(((....)))))) | 32 °C | -17.8 kcal/mol |
| GCATTTCGAAAGAATTGC (((.(((....))).))) | 47.1 °C | -33.7 kcal/mol |
| GCAAGAGGAAACTCTCGC ((.((((....)))).)) | 37.6 °C | -25.6 kcal/mol |
| GCTGAGCGAAAGCACCGC ((.(.((....)).).)) | 37.2 °C | -19 kcal/mol |
| GTCGGAGAAATCCGAC ((((((....)))))) | 61.7 °C | -35.7 kcal/mol |
| GCGTTATAACGC ((((....)))) | 55.5 °C | -30.4 kcal/mol |
| GGTACAACGAAAGTTACC (((..(((....)))))) | 33.3 °C | -17.3 kcal/mol |
| GCGGACAGCCGC ((((....)))) | 53.8 °C | -17.4 kcal/mol |
| CGGCCGGAAACGGGCCG ((((((....))).))) | 66.9 °C | -20 kcal/mol |
| GGCGCAGGAAACCGCGCC (((((.(....).))))) | 68.8 °C | -37.3 kcal/mol |
| GTGGCCGAAAGGCGACAC ((((((....)))..))) | 57.4 °C | -14 kcal/mol |
| GATCGACTAGTCGATC ((((((....)))))) | 63.7 °C | -45.6 kcal/mol |
| GATCACGGAAACGTGATC (((((((....))))))) | 66.2 °C | -34.2 kcal/mol |
| GTTGTTGCGAAAGCAAAC (((..(((....)))))) | 53.1 °C | -21.7 kcal/mol |
| GAAGGCGAAAGCCGATTC ((((((....)))..))) | 57.8 °C | -14.7 kcal/mol |
| GAAGGCCGAAAGGCTTTC (((.(((....))).))) | 54.2 °C | -20.6 kcal/mol |
| GCTTAGGGAAACCTAAGC (((((((....))))))) | 59.8 °C | -34 kcal/mol |
| GTATATCCGAAAGGATAC (((..(((....)))))) | 34.7 °C | -12.4 kcal/mol |
| GGCTTGCGAAAGCAGGCC (((.(((....))).))) | 69.2 °C | -31.3 kcal/mol |
| GATAGCGAAAGCTGAATC ((((((....)))..))) | 27 °C | -10.9 kcal/mol |

| Sequence | Tm [1] | folding enthalpy [2] |
| --- | --- | --- |
| GTTTGAGGAAACTCGAAC (((.(((....))).))) | 45.6 °C | -31.7 kcal/mol |
| GCTTGCCCGAAAGGGAGC (((..(((....)))))) | 48.1 °C | -14.7 kcal/mol |
| GCGTCCGGAAACGGACAC (.(((((....))))).) | 51 °C | -11.2 kcal/mol |
| GATCGAGGAAACTCGGTC ((.((((....)))).)) | 50.5 °C | -30.4 kcal/mol |
| GGGTCTGGAAACAAACCC ((((.((....)).)))) | 37.9 °C | -31.6 kcal/mol |
| GCTAGGCGAAAGCTAAGC (((..((....))..))) | 48.7 °C | -18.6 kcal/mol |
| GACTACGGAAACGTGGTC (((.(((....))).))) | 52 °C | -42.8 kcal/mol |
| GCCTTTGGAAACAAAGAC (.(((((....))))).) | 34.7 °C | -21.9 kcal/mol |
| CGCTCCGGAAACGGTGCG (((.(((....))).))) | 60.2 °C | -31.3 kcal/mol |
| GGATCGGGAAACCGGTCC (((.(((....))).))) | 56.1 °C | -50.4 kcal/mol |
| GCTAAAGCGAAAGCTAGC (((..(((....)))))) | 47.3 °C | -21.4 kcal/mol |
| GGGTGTGGAAACATACCC ((((.((....)).)))) | 52.1 °C | -45.6 kcal/mol |
| GATCTCCGTTGAGATC ((((((....)))))) | 52.6 °C | -35.6 kcal/mol |
| GTACTTGGAAACGAGTAC (((((.(....).))))) | 44.2 °C | -33.6 kcal/mol |
| GATCTGCGAAAGCAATC (((.(((....)))))) | 27.8 °C | -12.2 kcal/mol |
| GCCGTGCGAAAGCACAGC ((.((((....)))).)) | 61.2 °C | -14 kcal/mol |
| GCGTGTCCACGC ((((....)))) | 61.5 °C | -32.9 kcal/mol |
| GATCAATTTATTGATC ((((((....)))))) | 54.2 °C | -52.4 kcal/mol |
| GGGTATGGAAACGTACCC (((((.(....).))))) | 50.1 °C | -42.7 kcal/mol |
| GATCCCGAGGGGATC ((((((...)))))) | 62.6 °C | -42.5 kcal/mol |
| GGAGGAGGAAACTTCTCC ((((.((....)).)))) | 45.2 °C | -35.9 kcal/mol |
| GACAAGGGAAACCCTGTC ((((.((....)).)))) | 42.5 °C | -27.8 kcal/mol |
| GATATTGGAAACAGTATC ((((.((....)).)))) | 34.3 °C | -12.2 kcal/mol |
